NR2E3 ag-1: agonists of human nuclear receptor NR2E3; 320,000 compounds, 0.12% hits; GST-NR2E3/biotin-RetCOR TR-FRET, 1536-well; inhibition of corepressor binding, % at 4.78 µM;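 active means percent inhibition above the cutoff of mean plus 3 SD of all tested compounds, set per screening campaign, cut at about 20% in these data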
Target sequence (Q9Y5X4 whole entry, looked up): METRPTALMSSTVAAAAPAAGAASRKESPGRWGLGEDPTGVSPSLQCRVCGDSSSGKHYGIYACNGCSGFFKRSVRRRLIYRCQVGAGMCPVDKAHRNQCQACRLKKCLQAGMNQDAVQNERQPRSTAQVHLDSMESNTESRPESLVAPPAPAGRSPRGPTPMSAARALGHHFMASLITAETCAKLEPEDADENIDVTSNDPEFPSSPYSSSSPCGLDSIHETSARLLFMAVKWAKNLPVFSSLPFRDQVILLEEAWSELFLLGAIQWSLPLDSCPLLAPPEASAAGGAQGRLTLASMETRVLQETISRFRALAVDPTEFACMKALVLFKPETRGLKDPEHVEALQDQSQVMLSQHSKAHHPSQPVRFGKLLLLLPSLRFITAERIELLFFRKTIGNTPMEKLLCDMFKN
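Format: 1536-well format; test system: GST-NR2E3 and biotin-RetCOR proteins; read-out basis: percent inhibition of TR-FRET ratio; timing: 5 h incubation at 4 °C; detection: time-resolved FRET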
GAA850 FXN act: increases GAA850 frataxin promoter reporter activity. HEK293 lucGAA850 FXN promoter luciferase reporter, 24 h; percent of 10 µM SAHA response. 360,000 compounds, 0.56% hits. activation, % at 6 µM. AID 540364;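 active means activation above the average of all compounds screened plus 3 SD, cutoff fixed separately per campaign, cut at about 7.5% in these data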
T cell HTS: modulates CD8 T cell binding to vesicles; response (vesicle binding), % at 7 µM; 330,000 compounds, 0.068% hits; 2C CD8+ T cell-vesicle binding, flow cytometry; active compounds read low;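 active means response, share of CD8 T cells binding vesicles, and their 90th percentile fluorescence all below set limits, cut at about 80% in these data, passing the limit was not always enough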;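 further: values below 100% mean blocked vesicle binding to the CD8+ T cells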
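material = purified 2C TCR transgenic mouse naive CD8+ T cells | controls = Unloaded micro-vesicles (low), QL9 vesicles with 0.7% DMSO (high) | detection = cytometric PE anti-B7-1 and Alexa647 anti-CD8 signals after 1% paraformaldehyde fixation | incubation = binding step 1.5 h, 37 °C, antibody labelling 20 min, ice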
NR2E3 ag-2: human photoreceptor-specific nuclear receptor agonism; Q9Y5X4; CHO-S Gal4-NCOR/VP16-NR2E3 two-hybrid, luciferase; inhibition of corepressor binding, % at 3.98 µM; 360,000 compounds, 0.35% hits;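 active means inhibition above the mean of all tested compounds plus 3 SD, cut at about 70% in these data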;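 further: higher means lower luciferase signal from less NR2E3 corepressor binding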
Myeloid diff MLP: compounds promoting myeloid differentiation; ER-HoxA9 myeloid progenitors, lysozyme-GFP differentiation, flow cytometry; calls only at 10 µM; 360,000 compounds, 1% hits;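 active means normalized GFP-positive differentiation at or above the plate's own cutoff, the solvent-only control mean plus 3 SD; inconclusive means no clear call, values can overlap the other calls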;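 further: cells exposed to compound for four days before flow analysis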
A number is an active result. The list is not random: actives were taken first. Their share in the collection is about 2%.

For CC1CC(C)CN(CCCNS(=O)(=O)c2ccc3c(c2)oc(=O)n3C)C1 (stereo not given) the results were GAA850 FXN act inactive, T cell HTS inactive, NR2E3 ag-2 inactive and Myeloid diff MLP active.
For N#C/C(=C\c1cccnc1)c1nc2ccccc2[nH]1 the results were NR2E3 ag-1 inactive, GAA850 FXN act inactive, T cell HTS inactive, NR2E3 ag-2 inactive and Myeloid diff MLP inactive.
COc1ccc(-n2nnnc2C(CCc2ccccc2)N2CCN(C/C=C/c3ccccc3)CC2)cc1 (stereo not given) was read as NR2E3 ag-2 inactive and Myeloid diff MLP inactive.
COc1ccc(Nc2ncccc2C(=O)NCc2ccccc2)cc1 was read as NR2E3 ag-1 inactive, GAA850 FXN act inactive, T cell HTS inactive, NR2E3 ag-2 inactive and Myeloid diff MLP inactive.
`CCc1c(C)sc2nc3c(C(=O)N4CCOCC4)cc(C(=O)c4cc(F)ccc4O)cn3c(=O)c12` gave NR2E3 ag-1 inactive, GAA850 FXN act inactive, T cell HTS inactive, NR2E3 ag-2 inactive and Myeloid diff MLP inactive.
`CCOc1ccc(/C=C2\SC(=S)N(CCC(=O)Nc3ccccc3C(=O)O)C2=O)cc1` gave NR2E3 ag-1 inactive, GAA850 FXN act inactive, T cell HTS inactive, NR2E3 ag-2 inactive and Myeloid diff MLP active.
O=C(N/N=C\c1c(O)ccc2ccccc12)c1ccc(S(=O)(=O)N2CCCCC2)cc1 was read as NR2E3 ag-1 inactive, GAA850 FXN act inactive, T cell HTS inactive, NR2E3 ag-2 inactive and Myeloid diff MLP active.
For CCOC(=O)[C@]12CCCC=C1N(Cc1ccccc1)C(=O)[C@H](CC(=O)NCC1CCCCC1)C2 the results were Myeloid diff MLP inactive.
`COc1ccc(/C=C2\Oc3cc(OCC(=O)N4CCC[C@H]4CO)ccc3C2=O)c(OC)c1` gave NR2E3 ag-1 inactive, GAA850 FXN act inactive, T cell HTS inactive, NR2E3 ag-2 inactive and Myeloid diff MLP inactive.
For CCOC(=O)CSc1nc2cc(C)cc(C)c2cc1C#N the results were NR2E3 ag-1 inactive, GAA850 FXN act inactive, T cell HTS inactive, NR2E3 ag-2 inactive and Myeloid diff MLP inactive.
For CCN(CC)c1ccc2c(Cl)cc(=O)oc2c1 the results were NR2E3 ag-1 inactive and T cell HTS 52.
Screening COCCNc1nnc(Cc2ccccc2)c(=O)[nH]1 returned NR2E3 ag-1 inactive, GAA850 FXN act inactive, T cell HTS inactive, NR2E3 ag-2 inactive and Myeloid diff MLP active.
For CCOC(=O)c1c(NC(=O)COc2cccc3c2CCN(C)C3=O)sc2c1CCC2 the results were NR2E3 ag-1 inactive, GAA850 FXN act inactive, T cell HTS inactive, NR2E3 ag-2 inactive and Myeloid diff MLP active.
CC(C)C[C@H]1CN(CCCC[C@H]2CNC(=O)C(=O)N2CCc2ccccc2)C(=O)C(=O)N1CC1CCCCC1 was read as NR2E3 ag-2 inactive and Myeloid diff MLP inactive.
`CCS(=O)(=O)N1Cc2ccccc2CC1C(=O)Nc1nc2c(C)cccc2s1` (stereo not given) gave NR2E3 ag-1 inactive, GAA850 FXN act inactive, T cell HTS inactive, NR2E3 ag-2 inactive and Myeloid diff MLP inactive.
Screening CC(=O)c1cccc(NC(=O)C2(C)Cc3c(-c4cccc(C(F)(F)F)c4)ccnc3O2)c1 (stereo not given) returned GAA850 FXN act inactive, NR2E3 ag-2 inactive and Myeloid diff MLP inactive.
`Cc1c(CCO)c(=O)[nH]n1C(=O)c1ccc(F)cc1` gave NR2E3 ag-1 inactive, GAA850 FXN act inactive, T cell HTS inactive, NR2E3 ag-2 inactive and Myeloid diff MLP inactive.
For COc1ccccc1N1C(=O)CC(N(O)c2ccccc2)C1=O (stereo not given) the results were NR2E3 ag-1 inactive, GAA850 FXN act inactive, T cell HTS inactive, NR2E3 ag-2 inactive and Myeloid diff MLP inactive.
Cc1ccc(C(=O)COC(=O)c2ccco2)cc1C was read as NR2E3 ag-1 inactive, GAA850 FXN act inactive, T cell HTS inactive, NR2E3 ag-2 inactive and Myeloid diff MLP inactive.
For CN(C)S(=O)(=O)c1ccc(NC(=O)c2ccc([N+](=O)[O-])cc2)cc1 the results were NR2E3 ag-1 inactive, GAA850 FXN act inactive, T cell HTS 0.0, NR2E3 ag-2 inactive and Myeloid diff MLP inactive.
`COc1ccc(-c2c(C(=O)c3ccc(Br)cc3)[nH]c(N)c2C(=O)c2ccccc2)cc1OC` gave NR2E3 ag-2 inactive and Myeloid diff MLP active.
For Cc1cc(N2CCCC2=O)cc(C)c1S(=O)(=O)NCCOc1ccc(C(C)(C)C)cc1 the results were NR2E3 ag-1 inactive, GAA850 FXN act inactive, T cell HTS inactive, NR2E3 ag-2 95.0 and Myeloid diff MLP inactive.
